3 molecules from ChEMBL document CHEMBL1132156, “Synthesis and structure-activity relationships of potential anticancer agents: alkylcarbamates of 3-(9-acridinylamino)-5-hydroxymethylaniline” (J Med Chem, 1999) can be followed below.

Data set [1] has as its system Mus musculus. Description: […] anticancer activity against 5 B6D2F-1 mice bearing P388 leukemia measured by the toxicity death at an intravenous dose of 22(mg/kg). Conditions: in vivo. Type of data set: organism-based. In short, it runs like this: (§1)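 Male B6D2F1 mice, 8 weeks old, 20–25 g. P388/0 ascites cells (0.2 mL, ascites:saline 1.10) were implanted iv on day 0, and the tumor grew in the liver. Drug was given iv by tail vein on days 1, 3, 5, 7 and 9 (Q2Dx5), with 4–5 mice per group. Survival time was scored as 8 a.m. (0.0), 1 p.m. (0.25) or 5 p.m. (0.5) deaths. %ILS was averaged against untreated controls, and toxic deaths were counted.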

For data set [2], the system named is Mus musculus. Briefly: […] anticancer activity against B6D2F-1 mice bearing P388 leukemia measured by the increase in lifespan at an intravenous dose of 30(mg/kg). Type of data set: functional. A digest of the protocol:
as §1

In data set [3] the test system is Mus musculus. Briefly: […] anticancer activity against B6D2F-1 mice bearing P388 leukemia measured by the average survival time(days) at an intravenous dose of 16(mg/kg).. Type of data set: functional. A digest of the protocol: as §1
The test system of data set [4] is Mus musculus. Briefly: […] anticancer activity against B6D2F-1 mice bearing P388 leukemia measured by the average body weight(g) after day 1 at an intravenous dose of 22(mg/kg).
For data set [5], the system named is Mus musculus. Briefly: […] anticancer activity against B6D2F-1 mice bearing P388 leukemia measured by the average weight change(g) after day 11 at an intravenous dose of 16(mg/kg). The data set is classed as functional. In short, it runs like this: (§2)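 Male B6D2F1 mice (8 weeks old, 20–25 g) were implanted iv on day 0 with P388/0 ascites cells (0.2 mL; ascites:saline 1.10), which grew in the liver. Drug was given iv via the tail vein, Q2Dx5, on days 1, 3, 5, 7 and 9. Groups had 4–5 mice. Day 1 value is mean body weight; later days are weight change.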

Data set [6] concerns Mus musculus. Briefly: […] anticancer activity against B6D2F-1 mice bearing P388 leukemia measured by the average weight change(g) after day 7 at an intravenous dose of 22(mg/kg). The data set is classed as functional. A digest of the protocol:
as §2

Data set [7] has as its system Mus musculus. Briefly: […] anticancer activity against B6D2F-1 mice bearing P388 leukemia measured by the Average survival time(days) at an intravenous dose of 22(mg/kg). The data set is classed as functional. A digest of the protocol: as §1
In data set [8] the test system is Mus musculus. Description: […] anticancer activity against B6D2F-1 mice bearing P388 leukemia measured by the average weight change(g) after day 9 at an intravenous dose of 22(mg/kg). The data set is classed as functional. A digest of the protocol:
(§3)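 Male B6D2F1 mice (8 weeks old, 20–25 g) were implanted iv on day 0 with P388/0 ascites cells (0.2 mL; ascites:saline = 1.10). Tumor grew in the liver. Drug was given iv via the tail vein, Q2Dx5, on days 1, 3, 5, 7 and 9. Body weight was recorded on days 1, 7, 9 and 11 and reported as the average change (g).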

Data set [9] concerns Mus musculus. Briefly: […] anticancer activity against B6D2F-1 mice bearing P388 leukemia measured by the average weight change(g) after day 7 at an intravenous dose of 16(mg/kg). Type of data set: functional. In short, it runs like this: as §2
For data set [10], the system named is Mus musculus. Briefly: […] anticancer activity against B6D2F-1 mice bearing P388 leukemia measured by the average weight change(g) after day 11 at an intravenous dose of 22(mg/kg). Type of data set: functional. In short, it runs like this:
as §2

The subject of data set [11] is Mus musculus. Description: […] anticancer activity against B6D2F-1 mice bearing P388 leukemia measured by the average weight change(g) after day 7 at an intravenous dose of 30(mg/kg). The data set is classed as functional. A digest of the protocol: as §3
In data set [12] the test system is Mus musculus. Briefly: […] anticancer activity against B6D2F-1 mice bearing P388 leukemia measured by the average body weight(g) after day 1 at an intravenous dose of 16(mg/kg).
Data set [13] concerns Mus musculus. Description: […] anticancer activity against B6D2F-1 mice bearing P388 leukemia measured by the average weight change(g) after day 11 at an intravenous dose of 30(mg/kg). The data set is classed as functional. A digest of the protocol:
as §2

The subject of data set [14] is Mus musculus. Briefly: […] anticancer activity against 5 B6D2F-1 mice bearing P388 leukemia measured by the toxicity death at an intravenous dose of 16(mg/kg).. Type of data set: organism-based. As to conditions: in vivo. In short, it runs like this:
as §1

Data set [15] relates to Mus musculus. Description: […] anticancer activity against B6D2F-1 mice bearing P388 leukemia measured by the average weight change(g) after day 9 at an intravenous dose of 30(mg/kg). The data set is classed as functional. In short, it runs like this: as §3
The subject of data set [16] is Mus musculus. Description: […] anticancer activity against B6D2F-1 mice bearing P388 leukemia measured by the increase in lifespan at an intravenous dose of 16(mg/kg).. Type of data set: functional. A digest of the protocol: as §1
For data set [17], the system named is HL-60. Briefly: In vitro inhibition of human leukemic HL-60 cell growth in culture. The data set is classed as functional, cell-based. In short, it runs like this: (§4)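 HL-60 cells were seeded at 5×10^4 cells/mL in RPMI 1640 with 10% heat-inactivated FBS, penicillin and streptomycin, at 37 °C in 5% CO2. Cells were exposed for 72 h to six or seven drug concentrations, run in duplicate. Viability was read by XTT-tetrazolium microculture absorbance, and IC50 was derived from median-effect plot analysis.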

The test system of data set [18] is Mus musculus. Briefly: […] anticancer activity against B6D2F-1 mice bearing P388 leukemia measured by the average body weight(g) after day 1 at an intravenous dose of 30(mg/kg).
Data set [19] concerns Mus musculus. Briefly: […] anticancer activity against B6D2F-1 mice bearing P388 leukemia measured by the increase in lifespan at an intravenous dose of 22(mg/kg). The data set is classed as functional. In short, it runs like this: as §1
The subject of data set [20] is Mus musculus. Briefly: […] anticancer activity against B6D2F-1 mice bearing P388 leukemia measured by the Average survival time(days) at an intravenous dose of 30(mg/kg). Type of data set: functional. In short, it runs like this:
as §1

Data set [21] has as its system Mus musculus. Description: […] anticancer activity against 4 B6D2F-1 mice bearing P388 leukemia measured by the toxicity death at an intravenous dose of 30(mg/kg). Type of data set: organism-based. Conditions: in vivo. A digest of the protocol: as §1
The test system of data set [22] is Mus musculus. Description: […] anticancer activity against B6D2F-1 mice bearing P388 leukemia measured by the average weight change(g) after day 9 at an intravenous dose of 16(mg/kg). Type of data set: functional. In short, it runs like this: as §3
Data set [23] has as its system Mus musculus. Description: […] anticancer activity against B6D2F-1 mice bearing P388 leukemia measured by the average weight change(g) after day 7 at an intravenous dose of 8(mg/kg). Type of data set: functional. A digest of the protocol: as §3
The subject of data set [24] is Mus musculus. Description: […] anticancer activity against B6D2F-1 mice bearing P388 leukemia measured by the average weight change(g) after day 11 at an intravenous dose of 12(mg/kg). The data set is classed as functional. In short, it runs like this:
as §2

For data set [25], the system named is Mus musculus. Description: […] anticancer activity against B6D2F-1 mice bearing P388 leukemia measured by the increase in lifespan(%) at an intravenous dose of 18(mg/kg). Type of data set: functional. In short, it runs like this: as §1
In data set [26] the test system is Mus musculus. Description: […] anticancer activity against B6D2F-1 mice bearing P388 leukemia measured by the average weight change(g) after day 7 at an intravenous dose of 12(mg/kg). The data set is classed as functional. In short, it runs like this:
as §2

In data set [27] the test system is Mus musculus. Briefly: […] anticancer activity against B6D2F-1 mice bearing P388 leukemia measured by the average body weight(g) after day 1 at an intravenous dose of 12(mg/kg).
Data set [28] deals with Mus musculus. Description: […] anticancer activity against B6D2F-1 mice bearing P388 leukemia measured by the average weight change(g) after day 9 at an intravenous dose of 12(mg/kg). Type of data set: functional. In short, it runs like this: as §3
In data set [29] the test system is Mus musculus. Briefly: […] anticancer activity against B6D2F-1 mice bearing P388 leukemia measured by the average weight change(g) after day 7 at an intravenous dose of 18(mg/kg). Type of data set: functional. In short, it runs like this: as §2
Data set [30] has as its system Mus musculus. Description: […] anticancer activity against B6D2F-1 mice bearing P388 leukemia measured by the average body weight(g) after day 1 at an intravenous dose of 8(mg/kg).
The test system of data set [31] is Mus musculus. Description: […] anticancer activity against B6D2F-1 mice bearing P388 leukemia measured by the average body weight(g) after day 1 at an intravenous dose of 18(mg/kg).
Data set [32] has as its system Mus musculus. Description: […] anticancer activity against B6D2F-1 mice bearing P388 leukemia measured by the Average survival time(day+/-SD) at an intravenous dose of 12(mg/kg). Type of data set: functional. A digest of the protocol: as §1
In data set [33] the test system is Mus musculus. Briefly: […] anticancer activity against B6D2F-1 mice bearing P388 leukemia measured by the Average survival time(day+/-SD) at an intravenous dose of 18(mg/kg). The data set is classed as functional. A digest of the protocol:
as §1

Data set [34] deals with Mus musculus. Briefly: […] anticancer activity against B6D2F-1 mice bearing P388 leukemia measured by the average survival time(day+/-SD) at an intravenous dose of 8(mg/kg).. Type of data set: functional. In short, it runs like this:
as §1

Data set [35] deals with Mus musculus. Briefly: […] anticancer activity against B6D2F-1 mice bearing P388 leukemia measured by the increase in lifespan(%) at an intravenous dose of 8(mg/kg).. Type of data set: functional. In short, it runs like this:
as §1

For data set [36], the system named is Mus musculus. Description: […] anticancer activity against B6D2F-1 mice bearing P388 leukemia measured by the average weight change(g) after day 9 at an intravenous dose of 8(mg/kg). The data set is classed as functional. A digest of the protocol:
as §3

Data set [37] relates to Mus musculus. Description: […] anticancer activity against B6D2F-1 mice bearing P388 leukemia measured by the increase in lifespan(%) at an intravenous dose of 12(mg/kg). Type of data set: functional. In short, it runs like this:
as §1

For data set [38], the system named is Mus musculus. Briefly: […] anticancer activity against B6D2F-1 mice bearing P388 leukemia measured by the average weight change(g) after day 11 at an intravenous dose of 8(mg/kg). Type of data set: functional. A digest of the protocol: as §2
In data set [39] the test system is HL-60. Description: In vitro growth inhibition against human leukemia HL-60 cell line. The data set is classed as functional, cell-based. In short, it runs like this: as §4

For the molecule `Nc1cc(CO)cc(Nc2c3ccccc3nc3ccccc23)c1`, the Toxicity related death in [1], in data set [14] and in [21] was 0 throughout. Moreover, the Increase in life-span in data set [2] was 240%; in [16] it was 133%; in [19], 230%. Besides, the figures for the Average survival in data set [3], in data set [7] and in [20] were 14.9 days, 21.1 days and 21.8 days, respectively. Further, the Body weight in data set [4] turned out to be 23.8 g; in [12], 23.3 g; in data set [18], 22.6 g. The Average weight change in data set [5] was -2.1 g; in data set [6], -1.3 g; in data set [8] it was -1.5 g; in data set [9], 0.8 g; in data set [10] it was -2.8 g; in data set [11], 0.2 g. In addition, the figures for the Average weight change in data set [13], in data set [15] and in data set [22] were -0.2 g, -0.1 g and -0.5 g, respectively. Also, it took 27 nM to reach half-maximal inhibition in data set [17] (IC50).

In the case of `COc1cc(NS(C)(=O)=O)ccc1Nc1c2ccccc2nc2ccccc12` [AMSACRINE], the Average weight change in data set [23] is reported as 0.1 g; in [24] it was -3.2 g; in [26], -0.7 g; in data set [28], -1.4 g; in data set [29], -4.3 g; in data set [36], -2.1 g. For the same molecule, in [38], the Average weight change is -3.8 g. Moreover, the Increase in life-span in data set [25] was found to be 19%; in [35] it was 91%; in data set [37], 120%. Moreover, the Body weight in data set [27] is 22.7 g; in data set [30], 22.8 g; in data set [31], 24.5 g. For the same molecule, the results for the Average survival in data set [32], in data set [33] and in [34] were 14.1 days, 7.6 days and 12.2 days, respectively.

The molecule `CCOC(=O)Nc1cc(CO)cc(Nc2c3cccc(C)c3nc3c(C(=O)NCCN(C)C)cccc23)c1` came in with an IC50 in data set [39] of 2.3 nM.

As usually defined, the IC50 is the concentration that gives 50% inhibition. Low values mean higher potency, high ones lower potency.
